Laboratory results: ChEMBL document CHEMBL2321840, “Synthesis and structure-activity relationships of indazole arylsulfonamides as allosteric CC-chemokine receptor 4 (CCR4) antagonists” (J Med Chem, 2013)
≈ marks a conversion by molar mass, not a printed value.

Key:
[1] = target: T1, C-C chemokine receptor type 1 (Homo sapiens, UniProt P32246); test: Antagonist activity at CCR1 receptor (unknown origin) by [35S]GTPgammaS binding assay; type: functional
T1 sequence (P32246 whole entry): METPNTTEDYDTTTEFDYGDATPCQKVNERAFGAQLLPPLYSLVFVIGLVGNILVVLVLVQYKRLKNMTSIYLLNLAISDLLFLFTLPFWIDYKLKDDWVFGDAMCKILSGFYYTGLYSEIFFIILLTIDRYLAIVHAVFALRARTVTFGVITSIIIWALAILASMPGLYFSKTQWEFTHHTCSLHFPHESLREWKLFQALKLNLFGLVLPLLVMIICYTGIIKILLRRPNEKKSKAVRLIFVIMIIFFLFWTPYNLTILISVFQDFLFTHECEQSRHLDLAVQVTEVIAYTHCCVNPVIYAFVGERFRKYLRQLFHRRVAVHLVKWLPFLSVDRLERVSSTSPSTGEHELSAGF

[2] = Plasma protein binding in Beagle dog by equilibrium dialysis technique; type: ADME, cell-free, Canis lupus familiaris; conditions: read-out: PPB
Method in brief: (§1)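 Rapid equilibrium dialysis in CD rat, beagle dog or human plasma, with compound at a nominal 1 μg/mL; n = 3.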

[3] = Kinetic solubility of the compound by chemiluminescent nitrogen detection assay; type: physicochemical; conditions: read-out: Kinetic_solubility
Oryctolagus cuniculus = organism: Oryctolagus cuniculus; test: Cardiotoxicity in rabbit assessed as effect on conduction; type: toxicity
[4] = Oral bioavailability in CD rat at 30 mg/kg administered as suspension; type: ADME, organism-based; conditions: in vivo
[5] = Equilibrium solubility of the compound in fasted-state simulated intestinal fluid at pH 6.5 after 24 hrs by HPLC analysis; type: physicochemical
Method in brief: (§2)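 Solid compound was equilibrated 24 h in the stated medium: water, SGF pH 1.6, FeSSIF pH 6.5, FaSSIF pH 6.5 or saline. Dissolved compound was quantified by HPLC.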

[6] = target: C-C chemokine receptor type 5 (Homo sapiens, UniProt P51681); test: Antagonist activity at CCR5 receptor (unknown origin) by [35S]GTPgammaS binding assay; type: functional
in vivo = conditions: beagle, dog, iv, 0.5 mg/kg
[7] = Oral bioavailability in CD rat at 10 mg/kg administered as suspension; type: ADME, organism-based; conditions: in vivo
[8] = target: C-C chemokine receptor type 2 (Homo sapiens, UniProt P41597); test: Antagonist activity at CCR2 receptor (unknown origin) by [35S]GTPgammaS binding assay; type: functional
[9] = target: T2, C-X-C chemokine receptor type 1 (Homo sapiens, UniProt P25024); test: Antagonist activity at CXCR1 receptor (unknown origin) by [35S]GTPgammaS binding assay; type: functional
T2 sequence (P25024 whole entry): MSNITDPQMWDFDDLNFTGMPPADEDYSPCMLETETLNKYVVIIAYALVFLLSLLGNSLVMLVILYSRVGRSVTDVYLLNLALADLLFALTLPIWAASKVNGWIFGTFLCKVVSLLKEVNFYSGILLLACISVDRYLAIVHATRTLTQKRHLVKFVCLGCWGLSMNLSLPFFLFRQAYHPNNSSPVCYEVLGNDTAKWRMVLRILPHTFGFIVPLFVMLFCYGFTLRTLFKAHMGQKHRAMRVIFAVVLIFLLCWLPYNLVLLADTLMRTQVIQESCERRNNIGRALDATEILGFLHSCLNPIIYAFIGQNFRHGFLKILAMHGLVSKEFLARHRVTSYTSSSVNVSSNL

Rattus norvegicus [10] = test: Toxicity in rat assessed as effect on body temperature at 30 to 300 mg/kg, po; type: organism-based; set-up: dose 30-300 mg/kg, route oral; conditions: in vivo
Method in brief: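 Conscious rats were given oral doses of 30, 100 and 300 mg/kg. Body temperature, cardiovascular and electrocardiographic parameters were monitored.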

[11] = Volume of distribution at steady state in Beagle dog at 0.5 mg/kg, iv; type: ADME, organism-based, Canis lupus familiaris; set-up: dose 0.5 mg/kg, route intravenous; conditions: beagle, in vivo, read-out: Vdss
[12] = target: T3, C-X-C chemokine receptor type 3 (Homo sapiens, UniProt P49682); test: Antagonist activity at CXCR3 receptor (unknown origin) by [35S]GTPgammaS binding assay; type: functional
T3 sequence (P49682 whole entry): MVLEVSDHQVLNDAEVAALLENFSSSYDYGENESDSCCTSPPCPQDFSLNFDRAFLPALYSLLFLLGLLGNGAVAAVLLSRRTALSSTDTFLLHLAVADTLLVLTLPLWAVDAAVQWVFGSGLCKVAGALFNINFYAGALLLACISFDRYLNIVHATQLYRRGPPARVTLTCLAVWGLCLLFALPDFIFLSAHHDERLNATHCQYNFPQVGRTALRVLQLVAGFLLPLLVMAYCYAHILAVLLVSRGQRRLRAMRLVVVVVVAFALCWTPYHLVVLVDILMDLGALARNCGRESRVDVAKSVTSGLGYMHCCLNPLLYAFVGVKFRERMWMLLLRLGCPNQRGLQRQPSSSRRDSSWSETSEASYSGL

[13] = Oral bioavailability in Beagle dog at 1 mg/kg; type: ADME, organism-based, Canis lupus familiaris; conditions: in vivo
[14] = Kinetic solubility of the compound in PBS using DMSO at pH 7.4 by NMR analysis; type: physicochemical; conditions: read-out: Kinetic_solubility
[15] = target: T4, C-C chemokine receptor type 10 (Homo sapiens, UniProt P46092); test: Antagonist activity at CCR10 receptor (unknown origin) by [35S]GTPgammaS binding assay; type: functional
T4 sequence (P46092 whole entry): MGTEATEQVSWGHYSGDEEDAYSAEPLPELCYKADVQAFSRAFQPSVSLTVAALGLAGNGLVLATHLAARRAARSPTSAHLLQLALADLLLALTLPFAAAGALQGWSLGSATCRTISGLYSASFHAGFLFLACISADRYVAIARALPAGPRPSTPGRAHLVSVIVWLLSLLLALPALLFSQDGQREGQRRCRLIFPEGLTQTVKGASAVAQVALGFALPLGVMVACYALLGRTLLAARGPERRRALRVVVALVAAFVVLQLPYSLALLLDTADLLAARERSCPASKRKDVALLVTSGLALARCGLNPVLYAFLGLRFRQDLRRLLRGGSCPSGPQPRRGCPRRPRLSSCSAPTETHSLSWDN

[16] = Equilibrium solubility of the compound in simulated gastric fluid at pH 1.6 after 24 hrs by HPLC analysis; type: physicochemical; method in brief: as §2
[17] = Oral bioavailability in CD rat at 1 mg/kg administered as suspension; type: ADME, organism-based; conditions: in vivo
Method in brief: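 Rats received an oral suspension of wet bead-milled material (particle size <1 μm), dosed at 1, 10 and 30 mg/kg.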

[18] = Plasma protein binding in CD rat by equilibrium dialysis technique; type: ADME, cell-free; conditions: read-out: PPB; method in brief: as §1
Rattus norvegicus [19] = test: Toxicity in rat administered for 7 days; type: organism-based; conditions: in vivo, 168 h

C-C chemokine receptor type 5, sequence (P51681 whole entry): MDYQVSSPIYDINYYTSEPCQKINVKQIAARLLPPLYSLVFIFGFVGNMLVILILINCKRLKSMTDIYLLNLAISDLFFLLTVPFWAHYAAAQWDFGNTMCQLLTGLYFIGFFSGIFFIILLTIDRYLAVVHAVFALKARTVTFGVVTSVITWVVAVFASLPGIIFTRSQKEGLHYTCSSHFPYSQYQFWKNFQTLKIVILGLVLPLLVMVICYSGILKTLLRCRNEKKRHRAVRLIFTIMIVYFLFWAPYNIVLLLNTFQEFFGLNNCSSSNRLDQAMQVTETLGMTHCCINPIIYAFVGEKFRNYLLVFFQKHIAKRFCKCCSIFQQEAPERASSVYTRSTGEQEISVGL
C-C chemokine receptor type 2, sequence (P41597 whole entry): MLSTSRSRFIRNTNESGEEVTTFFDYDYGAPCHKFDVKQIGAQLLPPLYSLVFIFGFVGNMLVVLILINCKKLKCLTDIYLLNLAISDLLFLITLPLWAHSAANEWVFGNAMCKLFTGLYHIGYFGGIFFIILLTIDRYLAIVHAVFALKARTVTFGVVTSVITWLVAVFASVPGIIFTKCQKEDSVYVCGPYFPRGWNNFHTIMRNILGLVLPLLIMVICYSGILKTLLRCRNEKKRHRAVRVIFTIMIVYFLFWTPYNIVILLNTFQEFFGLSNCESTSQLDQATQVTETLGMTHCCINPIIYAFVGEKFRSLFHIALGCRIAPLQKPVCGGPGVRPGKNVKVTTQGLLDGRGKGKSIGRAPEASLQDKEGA

- IC50 [1]: > 10 µM
- fraction unbound [2]: ≤ 0.01
- solubility kinetic [3]: ≥ 162 µg/mL
- bioavailability [4]: 101%
- solubility thermodynamic at 24 h [5]: 10 µg/mL (≈ 18.2 µM)
- IC50 [6]: 6.31 µM
- clearance (in vivo): 9 mL/min/kg
- bioavailability [7]: 80%
- IC50 [8]: > 10 µM
- IC50 [9]: > 10 µM
- Vd [11]: 2.2 L/kg
- IC50 [12]: > 10 µM
- bioavailability [13]: 97%
- solubility kinetic [14]: 270 µg/mL (≈ 492 µM)
- IC50 [15]: > 10 µM
- solubility thermodynamic at 24 h [16]: 1 µg/mL (≈ 1.82 µM)
- bioavailability [17]: 53%
- fraction unbound [18]: ≤ 0.01
SMILES: COc1cccc2c1c(NS(=O)(=O)c1ccc(Cl)s1)nn2Cc1cccc(CNC(=O)C(C)(C)O)c1
- Activity (Oryctolagus cuniculus): Non-toxic
- Activity (Rattus norvegicus [10]): Non-toxic
- Activity (Rattus norvegicus [19]): Non-toxic
